According to article PMC9801203 (Poultry Science, 2022):
pIC50: −log10 of the molar value. Where two headings read alike, the source gives them in different places. Marks after values point to notes of the source that are not given here.

How the values were obtained:
chicken embryos [1] = type: in vivo, Gallus gallus domesticus; settings: for effect on chick quality (in words): compared with control group; for Early dead embryos: embryos dead up to 7 d of incubation; for Late dead embryos: embryos died after 7 d of incubation; for Hatchability: hatchability of fertile eggs; for BW: hatched chicks; for BW / Chicks quality: Average score of chicks with score <100: mean ± SD; for Chicks quality: Average score of all chicks: maximum score 100, mean ± SD
Summary of the method: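 Hatching eggs in groups of 30 per repetition: one control without puncture, one punctured without injection. A 0.5 mm needle puncture delivered 0.25, 0.50 or 0.75 µg/egg in 50 µL ultrapure water (sonicated, autoclaved 108°C, 3 min); the site was sealed with plaster. Incubation at 37.5–38.5°C and 50–60% RH, turned 45° every 2 h. Candling at days 6 and 18; early deaths ≤7 d. Hatched chicks were weighed and quality-scored (maximum 100).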

[2] = test system: human liver carcinoma cell line HepG2; settings: HepG2 cells; ref Cramer et al. (2010); cited from earlier work
[3] = toxin levels in tissues of hatched chicks after in ovo injection; type: in vivo, Gallus gallus domesticus; settings: for Toxin level in heart / Toxin level in kidneys / Toxin level in liver / Toxin level in serum / Toxin level in yolk sac: hatched chicks, mean ± SD; for presence as potential metabolite of OTA and 2’R-OTA in isolated organs: chicks after in ovo injection of OTA or 2’R-OTA
Summary of the method: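 Eggs (30/group) punctured with a 0.5 mm needle, injected with test compound at 0.25, 0.50 or 0.75 µg/egg in 50 µL ultra-pure water, sealed; incubated 37.5–38.5°C, 50–60% RH, turned 45° every 2 h. Hatched chicks decapitated; serum and tissues (200 mg) deconjugated with β-glucuronidase/arylsulfatase overnight at 37°C, acetonitrile-based extraction, ¹³C₂₀-OTA internal standard, HPLC-MS/MS positive mode.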

[4] = test system: chicken embryo fibroblasts cell line SL-29 (ATCC CRL1590); test: MTT cytotoxicity assay, 48 h exposure; type: cell-based, Gallus gallus
Summary of the method: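 SL-29 chicken embryo fibroblasts were grown in DMEM with 5% FBS, 5% tryptose phosphate broth, 2 mM L-glutamine and penicillin/streptomycin at 37°C and 5% CO2. Cells were exposed to a ten-point twofold dilution series for 48 h at 37°C and 5% CO2. MTT (5 mg/mL stock in PBS) was added for 4 h and removed. Formazan was dissolved in DMSO and absorbance read at 510 nm. Samples below 50% were considered toxic.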

[5] = humans, calculated; ref Sueck et al. (2019b); cited from earlier work
HeLa cells = settings: acute toxicity, ref Xiao et al., 1996; cited from earlier work
IHKE cells = settings: cytotoxicity, ref Bittner et al., 2015; cited from earlier work
[6] = chickens; ref Galtier et al., 1981; cited from earlier work
[7] = pigs; ref Harwig et al., 1983; cited from earlier work
chicken embryos [8] = settings: 1 µg/egg, after 9 d of incubation; ref Hassan et al. (2012a); cited from earlier work
embryos of Danio rerio = settings: ref Haq et al., 2016; cited from earlier work
[9] = test system: serum-free cultures of embryonic brains of Tetra SL chick stage 29; settings: 8-day exposure, embryonic chick brain cultures; ref Bruinink et al. (1998); cited from earlier work
[10] = MTT reduction, SL-29 cells, 48 h exposure

C[C@@H]1Cc2c(Cl)cc(C(=O)N[C@H](Cc3ccccc3)C(=O)O)c(O)c2C(=O)O1 [2’R-OTA, 2’R-ochratoxin A]
effect on chick quality (in words) (chicken embryos [1]): did not reduce chick quality | Chicks quality: Chicks with score 100 (chicken embryos [1]; in ovo injection 0.25 µg/egg): 96.6%^c | Early dead embryos (chicken embryos [1]; in ovo injection 0.25 µg/egg): 14.4%^bc | Late dead embryos (chicken embryos [1]; in ovo injection 0.25 µg/egg): 6.6%^b | Hatchability (chicken embryos [1]; in ovo injection 0.25 µg/egg): 61.1%^b | BW (chicken embryos [1]; in ovo injection 0.25 µg/egg): 41.83 ± 2.54^a g | Chicks quality: Average score of all chicks (chicken embryos [1]; in ovo injection 0.25 µg/egg): 98.97 ± 5.57^b | Chicks quality: Average score of chicks with score <100 (chicken embryos [1]; in ovo injection 0.25 µg/egg): 80.00 ± 0.00^a | Chicks quality: Chicks with score 100 (chicken embryos [1]; in ovo injection 0.50 µg/egg): 68.6%^ab | Early dead embryos (chicken embryos [1]; in ovo injection 0.50 µg/egg): 15.5%^bc | Late dead embryos (chicken embryos [1]; in ovo injection 0.50 µg/egg): 4.4%^b | Hatchability (chicken embryos [1]; in ovo injection 0.50 µg/egg): 58.9%^b | BW (chicken embryos [1]; in ovo injection 0.50 µg/egg): 41.59 ± 2.91^a g | Chicks quality: Average score of all chicks (chicken embryos [1]; in ovo injection 0.50 µg/egg): 96.03 ± 8.37^ab | Chicks quality: Average score of chicks with score <100 (chicken embryos [1]; in ovo injection 0.50 µg/egg): 87.36 ± 10.85^a | Chicks quality: Chicks with score 100 (chicken embryos [1]; in ovo injection 0.75 µg/egg): 70.8%^b | Early dead embryos (chicken embryos [1]; in ovo injection 0.75 µg/egg): 21.1%^c | Late dead embryos (chicken embryos [1]; in ovo injection 0.75 µg/egg): 11.1%^c | Hatchability (chicken embryos [1]; in ovo injection 0.75 µg/egg): 46.7%^b | BW (chicken embryos [1]; in ovo injection 0.75 µg/egg): 42.43 ± 2.90^a g | Chicks quality: Average score of all chicks (chicken embryos [1]; in ovo injection 0.75 µg/egg): 94.08 ± 14.62^ab | Chicks quality: Average score of chicks with score <100 (chicken embryos [1]; in ovo injection 0.75 µg/egg): 79.71 ± 21.88^ab | cytotoxic effect relative to OTA [2]: approx. Tenfold lower cytotoxic effect | Toxin level in heart ([3]; in ovo injection 0.25 µg/egg): 0.00 ± 0.00a µg/kg | Toxin level in kidneys ([3]; in ovo injection 0.25 µg/egg): 1.18 ± 0.07b µg/kg | Toxin level in liver ([3]; in ovo injection 0.25 µg/egg): 1.11 ± 0.02b µg/kg | Toxin level in serum ([3]; in ovo injection 0.25 µg/egg): 0.38 ± 0.00 µg·days/kg | Toxin level in yolk sac ([3]; in ovo injection 0.25 µg/egg): 4.65 ± 0.04b µg/kg | Toxin level in heart ([3]; in ovo injection 0.50 µg/egg): 0.32 ± 0.02c µg/kg | Toxin level in kidneys ([3]; in ovo injection 0.50 µg/egg): 1.59 ± 0.07c µg/kg | Toxin level in liver ([3]; in ovo injection 0.50 µg/egg): 2.81 ± 0.16c µg/kg | Toxin level in serum ([3]; in ovo injection 0.50 µg/egg): 0.30 ± 0.00c µg/kg | Toxin level in yolk sac ([3]; in ovo injection 0.50 µg/egg): 7.52 ± 0.26 µg·days/kg | Toxin level in heart ([3]; in ovo injection 0.75 µg/egg): 0.87 ± 0.02e µg/kg | Toxin level in kidneys ([3]; in ovo injection 0.75 µg/egg): 5.19 ± 0.14f µg/kg | Toxin level in liver ([3]; in ovo injection 0.75 µg/egg): 12.68 ± 0.10f µg/kg | Toxin level in serum ([3]; in ovo injection 0.75 µg/egg): 1.87 ± 0.02f µg/kg | Toxin level in yolk sac ([3]; in ovo injection 0.75 µg/egg): 19.83 ± 0.63g µg/kg | pIC50 [4, 10]: 5.18 | biological half-life [5]: approx. 6 mo

C[C@@H]1Cc2c(Cl)cc(C(=O)N[C@@H](Cc3ccccc3)C(=O)O)c(O)c2C(=O)O1 [OTA, ochratoxin A]
effect on chick quality (in words) (chicken embryos [1]): considerably reduced the number of chicks with a score of 100 | Chicks quality: Chicks with score 100 (chicken embryos [1]; in ovo injection 0.25 µg/egg): 82.7%^bc | Early dead embryos (chicken embryos [1]; in ovo injection 0.25 µg/egg): 12.2%^b | Late dead embryos (chicken embryos [1]; in ovo injection 0.25 µg/egg): 4.4%^b | Hatchability (chicken embryos [1]; in ovo injection 0.25 µg/egg): 58.9%^b | BW (chicken embryos [1]; in ovo injection 0.25 µg/egg): 41.53 ± 3.06^a g | Chicks quality: Average score of all chicks (chicken embryos [1]; in ovo injection 0.25 µg/egg): 97.02 ± 9.51^b | Chicks quality: Average score of chicks with score <100 (chicken embryos [1]; in ovo injection 0.25 µg/egg): 82.78 ± 17.33^a | Early dead embryos (chicken embryos [1]; in ovo injection 0.50 µg/egg): 12.2%^b | Late dead embryos (chicken embryos [1]; in ovo injection 0.50 µg/egg): 8.9%^b | Hatchability (chicken embryos [1]; in ovo injection 0.50 µg/egg): 50.0%^ab | BW (chicken embryos [1]; in ovo injection 0.50 µg/egg): 41.59 ± 3.12^a g | Chicks quality: Average score of all chicks (chicken embryos [1]; in ovo injection 0.50 µg/egg): 98.77 ± 4.52^b | Chicks quality: Average score of chicks with score <100 (chicken embryos [1]; in ovo injection 0.50 µg/egg): 88.00 ± 9.27^a | Chicks quality: Chicks with score 100 (chicken embryos [1]; in ovo injection 0.75 µg/egg): 63.3%^a | Early dead embryos (chicken embryos [1]; in ovo injection 0.75 µg/egg): 31.1%^d | Late dead embryos (chicken embryos [1]; in ovo injection 0.75 µg/egg): 4.4%^b | Hatchability (chicken embryos [1]; in ovo injection 0.75 µg/egg): 35.6%^a | BW (chicken embryos [1]; in ovo injection 0.75 µg/egg): 41.42 ± 3.71^a g | Chicks quality: Average score of all chicks (chicken embryos [1]; in ovo injection 0.75 µg/egg): 91.03 ± 19.55^a | Chicks quality: Average score of chicks with score <100 (chicken embryos [1]; in ovo injection 0.75 µg/egg): 75.55 ± 26.30^b | pIC50 (HeLa cells): 5.30 | pIC50 (IHKE cells): 6.30 | half-life [6]: 4.1 h | order of organs in which the toxin accumulated [7]: kidneys > liver > muscle tissue and fat | Toxin level in heart ([3]; in ovo injection 0.25 µg/egg): 0.00 ± 0.00a µg/kg | Toxin level in kidneys ([3]; in ovo injection 0.25 µg/egg): 2.70 ± 0.07 µg·days/kg | Toxin level in liver ([3]; in ovo injection 0.25 µg/egg): 4.37 ± 0.04 µg·days/kg | Toxin level in serum ([3]; in ovo injection 0.25 µg/egg): 0.22 ± 0.00b µg/kg | Toxin level in yolk sac ([3]; in ovo injection 0.25 µg/egg): 7.04 ± 0.08c µg/kg | Toxin level in heart ([3]; in ovo injection 0.50 µg/egg): 0.25 ± 0.01b µg/kg | Toxin level in kidneys ([3]; in ovo injection 0.50 µg/egg): 4.56 ± 0.21e µg/kg | Toxin level in liver ([3]; in ovo injection 0.50 µg/egg): 7.12 ± 0.19e µg/kg | Toxin level in serum ([3]; in ovo injection 0.50 µg/egg): 0.31 ± 0.00c µg/kg | Toxin level in yolk sac ([3]; in ovo injection 0.50 µg/egg): 10.43 ± 0.21e µg/kg | Toxin level in heart ([3]; in ovo injection 0.75 µg/egg): 0.59 ± 0.01 µg·days/kg | Toxin level in kidneys ([3]; in ovo injection 0.75 µg/egg): 11.83 ± 0.35g µg/kg | Toxin level in liver ([3]; in ovo injection 0.75 µg/egg): 16.02 ± 0.28g µg/kg | Toxin level in serum ([3]; in ovo injection 0.75 µg/egg): 0.61 ± 0.01e µg/kg | Toxin level in yolk sac ([3]; in ovo injection 0.75 µg/egg): 12.40 ± 0.31f µg/kg | embryo defect: beak hypoplasia (chicken embryos [8]): 45% | embryo defect: beak retrognathism (chicken embryos [8]): 12% | embryo defect: cleft spine (chicken embryos [8]): 10% | embryo defect: exencephaly (chicken embryos [8]): 4% | embryo defect: microphthalmia (chicken embryos [8]): 35% | embryo defect: no eye development (chicken embryos [8]): 49% | embryo defect: nonunited abdominal integuments (chicken embryos [8]): 8% | embryo defect: reduced body weight (chicken embryos [8]): 15% | pIC50 ([4]; Gallus gallus, Fibroblast, 48 h): 6.62 | biological half-life [5]: 1 mo | teratogenicity and mortality (in words) (embryos of Danio rerio): high OTA teratogenicity

C[C@@H]1Cc2ccc(C(=O)N[C@@H](Cc3ccccc3)C(=O)O)c(O)c2C(=O)O1 [OTB, ochratoxin B]
presence as potential metabolite of OTA and 2’R-OTA in isolated organs [3]: not found in any of the organs tested above the LOD | pIC50 [4, 10]: 5.10

C[C@@H]1Cc2c(Cl)cc(C(=O)O)c(O)c2C(=O)O1 [OTα, α-ochratoxin]
pIC50 (HeLa cells): 3.25 | nontoxic up to (concentration) (IHKE cells): ≥ 50 µM | presence as potential metabolite of OTA and 2’R-OTA in isolated organs [3]: not found in any of the organs tested above the LOD | pIC50 [4, 10]: 5.28 | neurotoxic effects not observed up to (concentration) [9]: ≥ 15 µM | teratogenicity and mortality (in words) (embryos of Danio rerio): negligible teratogenicity and mortality
